Results from publication PMC3544278 (Journal of Medicinal Chemistry, 2012).
Marks after values point to notes of the source that are not given here.

How the values were obtained:
FAAH = molecular target: T1, FAAH (Rattus norvegicus, UniProt P97612); assay: Irreversible binding of [11C]-radiotracers to FAAH in rat brain parenchyma; assay type: in vivo
T1 sequence (P97612 1-579): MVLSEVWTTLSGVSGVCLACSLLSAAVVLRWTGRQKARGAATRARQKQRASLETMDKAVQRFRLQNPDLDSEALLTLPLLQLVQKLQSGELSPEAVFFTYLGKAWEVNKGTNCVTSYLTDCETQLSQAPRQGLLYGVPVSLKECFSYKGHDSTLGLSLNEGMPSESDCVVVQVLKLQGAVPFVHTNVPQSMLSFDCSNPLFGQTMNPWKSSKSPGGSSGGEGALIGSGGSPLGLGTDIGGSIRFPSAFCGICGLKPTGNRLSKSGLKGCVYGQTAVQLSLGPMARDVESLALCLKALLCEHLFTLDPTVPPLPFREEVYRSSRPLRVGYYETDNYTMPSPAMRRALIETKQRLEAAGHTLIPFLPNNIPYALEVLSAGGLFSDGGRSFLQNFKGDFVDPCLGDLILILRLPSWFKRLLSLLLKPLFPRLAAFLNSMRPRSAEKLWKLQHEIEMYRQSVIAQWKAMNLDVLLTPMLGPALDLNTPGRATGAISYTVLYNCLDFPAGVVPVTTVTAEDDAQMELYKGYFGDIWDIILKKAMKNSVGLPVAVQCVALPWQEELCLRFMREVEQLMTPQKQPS

[1] = Biodistribution of [11C]-radiotracers in rat brain; assay type: in vivo; conditions: mean (n = 5) ± SD
How it was run: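 Conscious restrained rats (n = 5/time point) received 30–60 MBq [11C]-radiotracer (70–170 GBq/μmol; 0.3–0.8 nmol) iv by tail vein in buffered saline with 0.5% Tween 80. After decapitation, brain regions were excised, blotted, weighed, gamma-counted and decay-corrected against injected-dose standards. SUV = %ID/g […] body weight (kg). Blocking groups got an FAAH inhibitor (2 mg/kg ip, saline/Tween 80) or vehicle 30 min before. Student's t test.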

## O=C(NC1CCCCC1)Oc1cc(O)cc(-c2ccccc2)c1 [[^11C]1, [^11C-carbonyl]N-cyclohexyl-5-hydroxy[1,1′-biphenyl]-3-ylcarbamic acid ester]
FAAH
  % bound (irreversibly) at 60 min postinjection: about 90%
[1]; 2 min post iv injection
  Regional brain uptake, cortex (2 min): 2.40 ± 0.18 SUV
  Regional brain uptake, hypothalamus (2 min): 1.61 ± 0.23 SUV
[1]; 40 min post iv injection
  Regional brain uptake, cortex (40 min): 2.49 ± 0.25 SUV
  Regional brain uptake, hypothalamus (40 min): 1.14 ± 0.13 SUV
[1]; 40 min post iv injection, pretreated with compound 2 (2 mg/kg, ip)
  Regional brain uptake, cortex (40 min, blocked): 0.36 ± 0.04 ^b SUV
